The test system of assay [1] is PK-59 (pancreas cancer) cells. The assay is described as follows: MTT cytotoxicity assay, PK-59. It is filed as cell-based, human. In short, it runs like this:
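PK-59 pancreas cancer cells cultured in RPMI 1640 with 10% FBS and penicillin/streptomycin (37 °C, humidified 5% CO2). 1 × 10^4 cells/well exposed 48 h to dicopper complexes (1–400 or 1–1000 μM) or cisplatin (0.1–20 μM). After PBS rinses, MTT 0.5 mg mL–1 for 3 h, then DMSO. IC50 from viability vs log[conc]; ≥3 repeats, mean ± SD. SF = IC50(2C6)/IC50(PK-59).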
For orientation: Formazan colour is commonly taken as a measure of viable cells.

For assay [2], the system named is WI-38 (human lung fibroblast normal) cells. The assay is described as follows: MTT cytotoxicity assay, WI-38. It is filed as cell-based. The conditions noted are these: read-out: IC50 WI-38 (normal), lung, 48 h, mean ± SD. The method, boiled down: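 WI-38 lung fibroblast normal cells grown in Eagle's MEM with 10% FBS and penicillin/streptomycin at 37 °C, 5% CO2. 1 × 10^4 cells/well given dicopper complexes (1–400 or 1–1000 μM) or cisplatin (0.1–20 μM) for 48 h; medium-only controls. PBS rinses, MTT 0.5 mg mL–1 for 3 h, DMSO solubilisation. IC50 from viability vs log[conc]; ≥3 repeats, mean ± SD.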

Assay [3] has as its system A549 (human lung cancer) cells. The assay is described as follows: MTT cytotoxicity assay, A549. In kind it is cell-based. The method, boiled down: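 A549 lung cancer cells grown in low-glucose DMEM with 10% FBS and penicillin/streptomycin (37 °C, 5% CO2). Plated at 1 × 10^4 cells/well. Treated 48 h with dicopper complexes (1–400 or 1–1000 μM) or cisplatin (0.1–20 μM). Wells rinsed with PBS, then MTT 0.5 mg mL–1 for 3 h and DMSO. IC50 from viability vs log[conc]; ≥3 repeats, mean ± SD. SF = IC50(WI-38)/IC50(A549).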

In assay [4] the test system is HeLa (human cervical cancer) cells. The assay is described as follows: MTT cytotoxicity assay, HeLa. In kind it is cell-based. The settings on record: read-out: IC50 HeLa (cancer), cervical, 48 h, mean ± SD. In short, it runs like this:
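HeLa cervical cancer cells maintained in high-glucose D-MEM with 10% FBS and penicillin/streptomycin at 37 °C, 5% CO2. 1 × 10^4 cells/well incubated 48 h with dicopper complexes (1–400 or 1–1000 μM) or cisplatin (0.1–20 μM); blank and control wells got medium only. PBS wash, MTT (0.5 mg mL–1, 3 h), formazan dissolved in DMSO. IC50 from viability vs log[conc]; ≥3 repeats, mean ± SD.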

For assay [5], the system named is 2C6 (human embryonic pancreas normal) cells. The assay is described as follows: MTT cytotoxicity assay, 2C6. The settings on record: read-out: IC50 2C6 (normal), pancreas, 48 h, mean ± SD. It is filed as cell-based. In short, it runs like this: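 2C6 pancreas normal cells kept in Ham F10 with 10% newborn calf serum, 5% FBS, 2.5% horse serum and penicillin/streptomycin at 37 °C, 5% CO2. Seeded at 1 × 10^4 cells/well. Exposed 48 h to dicopper complexes (1–400 or 1–1000 μM) or cisplatin (0.1–20 μM); medium-only controls. PBS rinses, MTT 0.5 mg mL–1 for 3 h, DMSO solubilisation. IC50 from viability vs log[conc]; ≥3 repeats, mean ± SD.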

As usually defined, the IC50 is the concentration that inhibits the measured activity by half.

`N.N.[Cl][Pt][Cl]` [cisplatin]: the “SF (selectivity factor), pancreas” value in assay [1] ((IC50 of normal cells)/(IC50 of cancer cells), 2C6/PK-59, 48 h) came to 0.6. For the same compound, the IC50 is 2.01 ± 0.02 µM in assay [1] (read-out: IC50 PK-59 (cancer), pancreas, MTT assay, 48 h, mean ± SD); 4.55 ± 0.03 µM in assay [2]; 1.83 ± 0.03 µM in assay [3] (read-out: IC50 A549 (cancer), lung, MTT assay, 48 h, mean ± SD); 0.93 ± 0.01 µM in assay [4]; 1.15 ± 0.08 µM in assay [5]. Moreover, the “SF (selectivity factor), lung” value in assay [3] ((IC50 of normal cells)/(IC50 of cancer cells), WI-38/A549, 48 h) was 2.5.
